Experimental data: ChEMBL document CHEMBL4732054, “Extension of furopyrimidine nucleosides with 5-alkynyl substituent: Synthesis, high fluorescence, and antiviral effect in the absence of free ribose hydroxyl groups” (Eur J Med Chem, 2021)
pEC50: −log10 of the molar value.

Experiments:
HEL = assay: Cytotoxicity against human HEL cells assessed as reduction in cell growth incubated for 3 days by coulter counter method; assay type: cell-based; settings: 72 h, time 3 day
Method in brief: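 HEL cells were seeded at 5 × 10^3 cells/well and allowed to grow for 24 h. Medium containing varying compound concentrations was then added, and cells were incubated 3 days at 37 °C. Cell number was counted with a Coulter counter.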

Human alphaherpesvirus 3 [1] = assay: Antiviral activity against thymidine kinase positive Varicella zoster virus OKA infected in human HEL cells assessed as reduction in virus-induced cytopathogenic effect measured after 3 days coulter counter method; assay type: functional, organism-based; settings: Human alphaherpesvirus 3, OKA, 72 h
[2] = Selectivity index, ratio of CC50 for human HEL cells to EC50 for thymidine kinase positive Varicella zoster virus OKA infected in human HEL cells; assay type: toxicity, cell-based; settings: read-out: Ratio CC50/EC50
Method in brief: (§1)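 VZV plaque reduction in confluent HEL cells: 20 PFU input, 1–2 h adsorption, then unbound virus removed and cells given varying compound concentrations in duplicate. EC50 is the concentration halving plaque number. […] SI = CC50/EC50.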

Human alphaherpesvirus 3 [3] = assay: Antiviral activity against thymidine kinase deficient Varicella zoster virus 07-1 infected in human HEL cells assessed as reduction in virus-induced cytopathogenic effect measured after 3 days coulter counter method; assay type: functional, organism-based; settings: Human alphaherpesvirus 3, 07-1, HEL, 72 h
[4] = Cytotoxicity against human HEL cells assessed as concentration required to cause visible alteration in cell morphology incubated for 3 days by coulter counter method; assay type: cell-based; settings: time 3 day
Method in brief: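 MCC scored by microscopy in confluent HEL cell cultures as the lowest compound concentration that causes a visible change in cell morphology.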

[5] = Selectivity ratio of EC50 for thymidine kinase deficient Varicella zoster virus 07-1 infected in human HEL cells to EC50 for thymidine kinase positive Varicella zoster virus OKA infected in human HEL cells; assay type: functional
[6] = Selectivity index, ratio of CC50 for human HEL cells to EC50 for thymidine kinase deficient Varicella zoster virus 07-1 infected in human HEL cells; assay type: toxicity, cell-based; settings: read-out: Ratio CC50/EC50; method in brief: as §1

| Structure (SMILES) | CC50 (HEL) | pEC50 (Human alphaherpesvirus 3 [1]) | selectivity ratio [2] | pEC50 (Human alphaherpesvirus 3 [3]) | MCC at 72 h [4] | Ratio EC50 [5] | selectivity ratio [6] |
| --- | --- | --- | --- | --- | --- | --- | --- |
| CCCCCc1ccc(-c2oc3nc(=O)n([C@H]4C[C@H](OC(C)=O)[C@@H](COC(C)=O)O4)cc3c2C#CCCO)cc1 | 2.66 µM | 5.40 | ≤ 1 | 4.89 | 100 µM | – | – |
| CCCCCc1ccc(C#Cc2c(-c3ccc(C)cc3)oc3nc(=O)n([C@H]4C[C@H](OC(C)=O)[C@@H](COC(C)=O)O4)cc23)cc1 | – | < 5.40 | – | < 5.40 | 20 µM | – | – |
| CC(=O)OCC#Cc1c(-c2ccc(C)cc2)oc2nc(=O)n([C@H]3C[C@H](OC(C)=O)[C@@H](COC(C)=O)O3)cc12 | – | < 4.00 | – | 4.00 | > 100 µM | – | – |
| CCCCCc1ccc(-c2oc3nc(=O)n([C@H]4C[C@H](OC(C)=O)[C@@H](COC(C)=O)O4)cc3c2C#Cc2ccc(C)cc2)cc1 | – | 5.12 | – | < 4.70 | 100 µM | – | – |
| CC(=O)OC[C@H]1O[C@@H](n2cc3c(C#CCO)c(-c4ccc(C)cc4)oc3nc2=O)C[C@@H]1OC(C)=O | – | 4.17 | – | < 4.00 | > 100 µM | – | – |
| CC(=O)OC[C@H]1O[C@@H](n2cc3c(C#CC4(O)c5ccccc5-c5ccccc54)c(-c4ccc(C)cc4)oc3nc2=O)C[C@@H]1OC(C)=O | 2.36 µM | 5.89 | ≤ 1 | 5.12 | 100 µM | – | – |
| CC(=O)OC[C@H]1O[C@@H](n2cc3c(C#CCCO)c(-c4ccc(C)cc4)oc3nc2=O)C[C@@H]1OC(C)=O | – | 4.12 | – | < 4.00 | > 100 µM | – | – |
| COCC#Cc1c(-c2ccc(C)cc2)oc2nc(=O)n([C@H]3C[C@H](OC(C)=O)[C@@H](COC(C)=O)O3)cc12 | – | 4.70 | – | 4.35 | > 100 µM | – | – |
| CC(=O)OC[C@H]1O[C@@H](n2cc3c(C#Cc4ccc(C)cc4)c(-c4ccc(C)cc4)oc3nc2=O)C[C@@H]1OC(C)=O | 8.77 µM | 5.16 | ≤ 1 | 4.96 | 60 µM | – | – |
| CC(=O)OC[C@H]1O[C@@H](n2cc3c(C#CCCCCn4c5ccccc5c5ccccc54)c(-c4ccc(C)cc4)oc3nc2=O)C[C@@H]1OC(C)=O | 6.22 µM | 5.14 | ≤ 1 | 4.88 | 100 µM | – | – |
| CCCCCc1ccc(C#Cc2c(-c3ccc(CCCCC)cc3)oc3nc(=O)n([C@H]4C[C@H](OC(C)=O)[C@@H](COC(C)=O)O4)cc23)cc1 | > 100 µM | 5.82 | 67 | 5.05 | 100 µM | 6 | 11 |
| CCCCCc1ccc(-c2oc3nc(=O)n([C@H]4C[C@H](OC(C)=O)[C@@H](COC(C)=O)O4)cc3c2C#CCO)cc1 | 3.8 µM | 5.12 | ≤ 1 | 4.89 | 100 µM | – | – |
| CC(=O)OC[C@H]1O[C@@H](n2cc3c(C#CCCN4C(=O)c5ccccc5C4=O)c(-c4ccc(C)cc4)oc3nc2=O)C[C@@H]1OC(C)=O | – | 4.51 | – | 4.42 | 100 µM | – | – |
| Nc1nc2c(ncn2COCCO)c(=O)[nH]1 [ACYCLOVIR] | > 300 µM | – | – | – | > 440 µM | – | – |
| O=c1[nH]c(=O)n([C@H]2C[C@H](O)[C@@H](CO)O2)cc1/C=C/Br [BRIVUDINE] | > 300 µM | – | – | 4.92 | > 300 µM | – | – |
